An excerpt weighted towards active compounds, which were near 3.3% of everything screened.
m5-HT2A agonist: agonists of mouse serotonin 5-HT2A receptor (HTR2A); P35363; CHO-K1 mHTR2A beta-arrestin complementation, luminescence; percent of 30 µM serotonin response; activation, % at 7.6 µM; 360,000 compounds, 0.66% hits;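 active = activation above a run cutoff, the mean activation of all tested compounds plus 3 SD, cut at about 14% in these data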;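 note: 0% = plate median of compound wells and 100% = 30 µM serotonin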
Hep lipid drop: hepatic lipid droplet formation modulation; inhibition, % at 6.5 µM; 240,000 compounds, 0.4% hits; AML12 mouse hepatocytes, oleate lipid droplets, BODIPY imaging;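 active = lipid droplet intensity inhibited by at least 50%, with more than 500 cells counted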
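Material – mouse AML12 hepatocyte cell line, fixed after treatment · Compound dosing – one dose, 6.5 µM compound · Times – compound with oleate, overnight · Measured by – Image-based BODIPY and DAPI two-channel analysis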
NRP1-CendR mod: alters CendR peptide binding to human NRP-1; O14786; FAM-RPARPAR peptide binding to NRP-1, fluorescence polarization; inhibition, % at 25 µM; 360,000 compounds, 0.85% hits; AID 602438;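 active = inhibition or corrected inhibition above about 18%, plus a signal ratio from 0.5 to 1.5, limit read from the data, passing the limit was not always enough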
sPLA2-III inh: Inhibits HGIII-sPLA2 liposome hydrolysis, primary screen. inhibition, % at 12.2 µM. AID 743126. Q9NZ20. QFRET BODIPY PC-A2 liposome hydrolysis, fluorescence. 370,000 compounds, 0.56% hits;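 active = inhibition above mean plus 3 SD of compounds lying within the high and low control bounds, cut at about 19% in these data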;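 note: 0% = median of test compound wells and 100% = no enzyme DMSO wells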
Arr AP2 block: blocks beta-arrestin peptide binding to AP2 adaptin; AID 504490; FITC-arrestin peptide / GST-AP2 beads, flow cytometry; AP2 beta2 appendage carries R879A mutation; inhibition, % at 10 µM; 340,000 compounds, 0.31% hits;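 active = inhibition above a set limit, near 3 SD of compounds lacking own fluorescence, cut at about 54% in these data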;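 note: plate controls were DMSO wells for no effect and 5 µM unlabelled arrestin peptide for full effect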
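test system = AP2 appendage R879A on GSH beads | buffer or medium = PBS plus Tween 20 (0.05%) and BSA (0.1%) | incubation = 12 min plus 1 h, RT | detection = bead flow cytometry, FITC channel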
PfM18AAP inh-1: PfM18AAP enzyme inhibition; recombinant PfM18AAP, H-Glu-NHMec fluorogenic cleavage; inhibition, % at 7.35 µM; 290,000 compounds, 1.2% hits;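 active = inhibition above the campaign mean inhibition over all tested compounds plus 3 SD, cut at about 28% in these data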;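 note: 0% = plate median of test compound wells and 100% = 2 mM ZnCl2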
PfM18AAP inh-2: PfM18AAP inhibition, confirmation; inhibition, % at 7.35 µM; 2,400 compounds, 28% hits; shares compounds with PfM18AAP inh-1; recombinant PfM18AAP, H-Glu-NHMec fluorogenic cleavage;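 active = mean inhibition over replicate wells above the hit cutoff set for the earlier primary screen, cut at about 29% in these data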;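 note: 0% = median of test compound wells and 100% = 2 mM ZnCl2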
CTSL1 counter: Cathepsin L (human) inhibition, confirmation | inhibition, % at 5.96 µM | 2,400 tested, under 10 active | shares compounds with PfM18AAP inh-1 | AID 2178 | purified cathepsin L1, Z-Leu-Arg-MCA fluorescence;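 active = average inhibition across replicates above the hit cutoff set in the earlier primary screen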;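 note: 0% = median of test compound wells and 100% = Z-Phe-Ala-diazomethylketone 1 µM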
* marks the source's active call; other numbers are inactive results; . = no result shown.

SMILES | m5-HT2A agonist | Hep lipid drop | NRP1-CendR mod | sPLA2-III inh | Arr AP2 block | PfM18AAP inh-1 | PfM18AAP inh-2 | CTSL1 counter
O=C(O)c1ccc(OCc2ccc(C(=O)O)o2)cc1 | -3.0 | 0.2 | -9.4 | -2.5 | 8.6 | -1.0 | . | .
COc1ccc(S(=O)(=O)Oc2ccccc2C(=S)N2CCOCC2)cc1 | 0.3 | -22.7 | -0.6 | -2.4 | 7.7 | 44.8* | -13.0 | 4.2
Cc1ccccc1C(=O)NNc1ccc([N+](=O)[O-])cc1 | 0.1 | 12.6 | -7.7 | 1.2 | -1.6 | 59.5* | 47.7* | 2.5
COC(=O)c1cc(-c2ccc(Cl)s2)c(=O)n2c1CCC2 | . | . | . | -0.3 | . | . | . | .
OC(c1ccccc1)c1ncc(-c2cccc(F)c2)[nH]1 (stereo not given) | -1.4 | . | 2.5 | 1.3 | . | . | . | .
Cc1ccc(CN2CCCCC(NC(=O)Cc3cccs3)C2=O)cc1 (stereo not given) | . | . | . | 5.5 | . | . | . | .
Cc1ccc([N+](=O)[O-])cc1S(=O)(=O)Nc1ccc(O)c(Sc2ncn[nH]2)c1 | -0.5 | 23.6 | 14.0 | -41.6 | -23.2 | 53.9* | 38.2* | -4.4
COc1ccc(/C=N/Nc2ncnc3c2[nH]c2ccccc23)c(OC)c1OC | 4.9 | -4.5 | 1.7 | -2.6 | -1.2 | 35.9* | -27.6 | 5.4
S=c1[nH]nc(COc2ccccc2)n1/N=C/c1ccccc1Br | 0.4 | -7.2 | -1.1 | -6.3 | -3.4 | 34.6* | 9.0 | 5.9
Cc1cc(N2CCCC2)ccc1/C=N/n1cnnc1 | 2.4 | 5.5 | -54.1 | -0.6 | 13.5 | 32.0* | 3.0 | 1.7
CCOC(=O)[C@]12CCCC3=C1N(CCC3)C(=O)[C@@H](CC(=O)NCc1ccc(C)o1)C2 | . | . | . | -6.1 | . | . | . | .
CCOC(=O)N1CCN(C(=O)C[C@H]2C[C@@]3(C(=O)OC)C(=C[C@H](C4CCCC4)O[C@@H]3C)N(Cc3cccc4ccccc34)C2=O)CC1 | . | . | . | -8.6 | . | . | . | .
CCCCC(NC(=O)Cc1c(C)c2cc3c(-c4ccccc4)coc3c(C)c2oc1=O)C(=O)O (stereo not given) | 5.9 | 11.9 | -30.3 | -20.3 | -27.2 | 1.8 | . | .
COc1cc(OC)c(-c2c3cc(O)c(=O)cc-3oc3cc(O)c(O)cc23)cc1OC | -5.5 | 1.5 | 135.2 | -65.9 | -130.3 | 44.2* | 26.5 | -0.6
Cc1cccc(CN2[C@@H](C)[C@H](c3ccccc3)Oc3cc(Br)ccc3S2(=O)=O)c1 | . | . | . | 1.8 | . | . | . | .
Cc1cc(C)c2c(=O)n(CC(=O)Nc3cccc(Cl)c3C)sc2n1 | 0.1 | -0.6 | -11.4 | 5.2 | 29.8 | 63.3* | 40.7* | 3.2
COC(=O)/C=c1\sc2ncnn2c1=O | 2.5 | 3.5 | 13.2 | 1.4 | 5.7 | 38.4* | -30.5 | -2.1
C[C@@H]1CCCCO[C@H](CN(C)Cc2ccc(C(=O)O)cc2)[C@H](C)CN([C@@H](C)CO)C(=O)c2cc(NC(=O)Nc3ccc(C(F)(F)F)cc3)ccc2O1 | -0.3 | . | -1.6 | -61.3 | . | . | . | .
OC1COC(OCC2OC(OCc3ccccc3)C(O)C(O)C2O)C(O)C1O (stereo not given) | -3.6 | -10.4 | 2.0 | 15.8 | 10.5 | 34.8* | -3.1 | -9.2
C/C(=N\Nc1ccc2nncn2n1)c1cccs1 | -5.1 | -17.1 | -10.4 | 1.2 | 24.8 | 40.3* | -15.8 | -0.4
Cn1c(=O)c2c(nc(Br)n2CCCc2ccccc2)n(C)c1=O | -0.8 | . | -5.0 | -0.3 | 24.1 | -18.1 | . | .
CC1CCC2(CC1)CCN(CCCOC(=O)Nc1cccc(F)c1)C2=O (stereo not given) | . | . | . | -4.3 | . | . | . | .
CC(C)(C)NC(=O)C(=O)NN=C1CCCCCC1 | 0.1 | 11.0 | -2.4 | 6.9 | 5.6 | -0.3 | . | .
COc1cc(OC)c(C(=O)NCCCN2CCOCC2)cc1OC | -0.9 | 2.1 | -7.1 | 4.9 | -6.9 | 56.6* | -35.1 | -2.8
COc1ccc(C(NC(C)=O)c2cc(Cl)c3cccnc3c2O)cc1OC (stereo not given) | -6.4 | -0.4 | 1.4 | 0.7 | 7.6 | -3.9 | . | .
CCOc1ccccc1C1CC(=O)Nc2cc(OC)c(OC)cc21 (stereo not given) | -2.1 | 1.3 | 6.9 | -0.8 | -6.5 | 0.7 | . | .
